Source: ChEMBL document CHEMBL1649308, “Affinity of the new cephalosporin CXA-101 to penicillin-binding proteins of Pseudomonas aeruginosa” (Antimicrob Agents Chemother, 2010)
Values after ≈ are worked out from the molar mass of the structure shown. Active and inactive are the calls of the source. The rule behind the calls is not given here.

Key:
[1] = test system: Pseudomonas aeruginosa; assay: Induction of ampC mRNA expression in Pseudomonas aeruginosa PAO1 at 50 ug/ml relative to untreated control; type: functional
In short: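 The inducer was given at 50 μg/ml for 3 h, with an untreated comparison. RNA from log-phase LB cultures was DNase-treated, and ampC expression was quantified by real-time RT-PCR normalized to rpsL. Values are the mean of at least three independent duplicate experiments.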

[2] = test system: Pseudomonas aeruginosa; assay: Induction of ampC mRNA expression in Pseudomonas aeruginosa PAO1 at 0.5 X MIC relative to untreated control; type: functional
In short: (§1)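 Cells were exposed for 3 h to subinhibitory drug (1/2 or 1/4 MIC), alongside untreated cells. RNA was taken from log-phase LB cultures and DNase-treated (2 U, 30 min, 37°C). ampC mRNA was measured by real-time RT-PCR and normalized to rpsL. Values are the mean relative expression from at least three independent duplicate experiments.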

[3] = Inhibition of Pseudomonas aeruginosa PAO1 PBP1b by SDS-PAGE
In short: (§2)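 Membranes were prepared from late-log (OD600 1) LB cultures by sonication and two rounds of 150,000 × g ultracentrifugation in 20 mM KH2PO4-140 mM NaCl, pH 7.5. Membranes were preincubated 30 min at 37°C with drug (0.0156–2 μg/ml), then labeled with 25 μM Bocillin FL. Samples were run on SDS-PAGE and read by fluorescence (ex 488/em 530 nm). IC50 values come from triplicate experiments.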

[4] = test system: Pseudomonas aeruginosa; assay: Antimicrobial activity against Pseudomonas aeruginosa PAO1 assessed as appearance of long filaments at 0.5 X MIC after 2 hrs by Live/dead cell viability assay; type: functional, organism-based
[5] = Inhibition of Pseudomonas aeruginosa PAO1 PBP3 by SDS-PAGE; in short: as §2
[6] = test system: Pseudomonas aeruginosa; assay: Induction of ampC mRNA expression in Pseudomonas aeruginosa PAO1 at 0.25 X MIC relative to untreated control; type: functional; in short: as §1
[7] = Inhibition of Pseudomonas aeruginosa PAO1 PBP5/6 by SDS-PAGE; in short: as §2
[8] = Inhibition of Pseudomonas aeruginosa PAO1 PBP1c by SDS-PAGE; in short: as §2
[9] = Inhibition of Pseudomonas aeruginosa PAO1 PBP4 by SDS-PAGE; in short: as §2
[10] = Inhibition of Pseudomonas aeruginosa PAO1 PBP2 by SDS-PAGE; in short: as §2
[11] = test system: Pseudomonas aeruginosa; assay: Antimicrobial activity against Pseudomonas aeruginosa PAO1 at 4 X MIC after 8 hrs by Live/dead cell viability assay; type: functional, organism-based
[12] = test system: Pseudomonas aeruginosa; assay: Antimicrobial activity against Pseudomonas aeruginosa PAO1 by broth microdilution method; type: functional
In short: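 MICs against strain PAO1 by standard CLSI broth microdilution (M100-S18).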

[13] = test system: Pseudomonas aeruginosa; assay: Bactericidal activity against Pseudomonas aeruginosa PAO1 assessed as reduction in viable bacterial count at 2 X MIC after 8 hrs by time-kill analysis; type: functional
In short: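 PAO1 grown overnight in Mueller-Hinton broth, diluted 1/100 and grown at 37°C, 180 rpm to mid-log phase (OD600 0.2). Then inoculated into MHB with 0, 0.5×, 1×, 2× or 4× MIC to an initial OD600 of 0.01 (ca. 10^7 CFU/ml). Viable counts taken by plating serial dilutions on MH agar over 8 h. Triplicate experiments, mean ± SD.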

[14] = test system: Pseudomonas aeruginosa; assay: Bactericidal activity against Pseudomonas aeruginosa PAO1 assessed as reduction in viable bacterial count at MIC after 8 hrs by time-kill analysis; type: functional
In short: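 Overnight MHB cultures were diluted 1/100 and grown at 37°C, 180 rpm to OD600 0.2. Flasks of MHB with 0, 0.5×, 1×, 2× or 4× MIC were inoculated to OD600 0.01 (ca. 10^7 CFU/ml). Viable counts were followed over 8 h by plating serial dilutions on MH agar, with OD600 also read. Values are the mean ± SD of triplicate runs.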

With `CO[C@@]1(NC(=O)Cc2cccs2)C(=O)N2C(C(=O)O)=C(COC(N)=O)CS[C@@H]21` [CEFOXITIN] the “fold change (FC)” value [1] was 50.

For `CC(C)(O/N=C(\C(=O)N[C@@H]1C(=O)N2C(C(=O)[O-])=C(C[n+]3ccccc3)CS[C@H]12)c1csc(N)n1)C(=O)O` [CEFTAZIDIME], the “fold change (FC)” value [2] was 1.2, the IC50 [3] was 0.12 µg/mL (≈ 0.22 µM) and the Activity [4] was “Active”. The IC50 [5] was 0.04 µg/mL (≈ 0.0732 µM), the “fold change (FC)” value [6] was 1.2 and the IC50 [7] was > 2 µg/mL. The IC50 [8] was > 2 µg/mL, the IC50 [9] was 1.23 µg/mL (≈ 2.25 µM) and the IC50 [10] was > 2 µg/mL. The Activity [11] was “Active”, the MIC [12] was 1 µg/mL (≈ 1.83 µM) and the Activity [13] was >3.

For `Cn1c(N)c(NC(=O)NCCN)c[n+]1CC1=C(C(=O)O)N2C(=O)[C@@H](NC(=O)/C(=N\OC(C)(C)C(=O)[O-])c3nsc(N)n3)[C@H]2SC1` [CEFTOLOZANE], the “fold change (FC)” value [2] was 1.3, the IC50 [3] was 0.07 µg/mL (≈ 0.105 µM) and the Activity [4] was “Active”. For the same molecule, the IC50 [5] was 0.02 µg/mL (≈ 0.03 µM), the “fold change (FC)” value [6] was 1.6 and the IC50 [7] was > 2 µg/mL. It also gave an IC50 [8] of 0.64 µg/mL (≈ 0.96 µM), an IC50 [9] of 0.29 µg/mL (≈ 0.435 µM) and an IC50 [10] of 1.36 µg/mL (≈ 2.04 µM). The “fold change (FC)” value [14] was >3, the Activity [11] was “Active” and the MIC [12] was 0.5 µg/mL (≈ 0.75 µM).

With `C[C@@H](O)[C@H]1C(=O)N2C(C(=O)O)=C(SCCNC=N)C[C@H]12` [IMIPENEM ANHYDROUS] the “fold change (FC)” value [2] was 269.5, the IC50 [3] was 0.13 µg/mL (≈ 0.434 µM) and the Activity [4] was “Active”. The IC50 [5] was 0.12 µg/mL (≈ 0.401 µM), the “fold change (FC)” value [6] was 193.2 and the IC50 [7] was 0.2 µg/mL (≈ 0.668 µM). For the same molecule, the IC50 [8] was 0.08 µg/mL (≈ 0.267 µM), the IC50 [9] was 0.02 µg/mL (≈ 0.0668 µM) and the IC50 [10] was 0.08 µg/mL (≈ 0.267 µM). The Activity [11] was “Active” and the MIC [12] was 1 µg/mL (≈ 3.34 µM).
